Values after ≈ are worked out from the molar mass of the structure shown.
Columns and labels:
Escherichia coli [1] = assay: Antibacterial activity against Escherichia coli MTCC 1650 after 24 hrs; assay type: functional; details: MTCC 1650, 24 h
In short: (§1)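 Agar well diffusion on Mueller Hinton agar seeded with 0.1 mL of a 10⁵ cfu/mL suspension in 0.85% saline. Compounds dissolved in DMSO, final concentrations 25–250 µg/mL, 0.1 mL loaded per 6 mm well. DMSO (1%) control; tetracycline (10 µg/mL) reference. Duplicate plates incubated 24 h at 37 °C. Inhibition zone read in mm. MIC taken as lowest concentration giving complete growth inhibition.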

Staphylococcus aureus [2] = assay: Antibacterial activity against Staphylococcus aureus MTCC 96 after 24 hrs; assay type: functional; details: MTCC 96, 24 h; in short: as §1
THP-1 [3] = assay: Cytotoxicity against human THP1 cells assessed as CCK8 release at 10 uM after 24 hrs by ELISA; assay type: cell-based; details: thp-1, 24 h
In short: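 Same THP-1 cytokine-assay cells, with compounds in 0.5% DMSO and LPS stimulation, were scored in parallel for cytotoxicity by CCK-8.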

PANC-1 = assay: Anticancer activity against human PANC1 cells at 10 uM after 48 hrs by propidium iodide fluorescence assay; assay type: functional
In short: (§2)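 Propidium iodide DNA-fluorescence assay. Seeding 3000–7500 cells/well, 24 h recovery at 37 °C in 5% CO₂. Compounds in 0.1% DMSO added to triplicate wells at 10 µM. Flavopiridol 700 nM and gemcitabine 500 nM as reference inhibitors. Plates frozen at −80 °C for 24 h, thawed to room temperature, fluorescence read at excitation 530 nm and emission 620 nm. Percent cytotoxicity calculated.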

Bacillus subtilis [4] = assay: Antibacterial activity against Bacillus subtilis MTCC 1789 after 24 hrs; assay type: functional; details: MTCC 1789, 24 h; in short: as §1
Penicillium chrysogenum = assay: Antifungal activity against Penicillium chrysogenum MTCC 1996 at 100 ug/ml after 48 hrs agar diffusion method; assay type: functional; details: for zone of inhibition at 100 µg/mL: MTCC 1996, 48 h, read-out: IZ
In short: (§3)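 Fungal spore suspensions in sterile distilled water adjusted to 10⁶ cfu/mL; 0.1 mL spread on Sabouraud dextrose agar. Wells of 6 mm filled with 0.1 mL compound dilution in DMSO. DMSO (1%) control; nystatin (30 µg/mL) reference. Duplicate plates incubated at 28 °C for 48 h. Activity read as inhibition zone diameter in mm.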

Klebsiella pneumoniae [5] = assay: Antibacterial activity against Klebsiella pneumoniae NCIM 2957 after 24 hrs; assay type: functional; details: NCIM 2957, 24 h; in short: as §1
Candida albicans = assay: Antifungal activity against Candida albicans MTCC 227 at 100 ug/ml after 48 hrs agar diffusion method; assay type: functional; details: MTCC 227, 48 h, read-out: IZ; in short: as §3
ACHN = assay: Anticancer activity against human ACHN cells at 10 uM after 48 hrs by propidium iodide fluorescence assay; assay type: functional; in short: as §2
Proteus vulgaris [6] = assay: Antibacterial activity against Proteus vulgaris MTCC 1771 at 50 ug/ml after 24 hrs agar diffusion method; assay type: functional; details: MTCC 1771, 24 h, read-out: IZ; in short: as §1
THP-1 [7] = assay: Antiinflammatory activity in human THP1 cells assessed as inhibition of LPS-induced IL6 release at 10 uM after 24 hrs by ELISA; assay type: functional; details: THP-1, 24 h
In short: (§4)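 THP-1 cells grown in RPMI 1640 with 10% FBS, penicillin and streptomycin, then PMA-differentiated. Compounds in 0.5% DMSO preincubated 30 min at 37 °C before LPS (E. coli 0127:B8) stimulation. TNF-α and IL-6 release measured by kit per the manufacturer (BD Biosciences). Percent inhibition calculated relative to control. Dexamethasone 1 µM as reference.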

Calu-1 = assay: Anticancer activity against human Calu1 cells at 10 uM after 48 hrs by propidium iodide fluorescence assay; assay type: functional; in short: as §2
Trichoderma viride = assay: Antifungal activity against Trichoderma viride MTCC 167 at 100 ug/ml after 48 hrs agar diffusion method; assay type: functional; details: for zone of inhibition at 100 µg/mL: MTCC 167, 48 h, read-out: IZ; in short: as §3
Staphylococcus aureus [8] = assay: Antibacterial activity against Staphylococcus aureus MTCC 96 at 50 ug/ml after 24 hrs agar diffusion method; assay type: functional; details: MTCC 96, 24 h, read-out: IZ; in short: as §1
THP-1 [9] = assay: Antiinflammatory activity in human THP1 cells assessed as inhibition of LPS-induced TNFalpha release at 10 uM after 24 hrs by ELISA; assay type: functional; details: THP-1, 24 h; in short: as §4
NCI-H460 = assay: Anticancer activity against human H460 cells at 10 uM after 48 hrs by propidium iodide fluorescence assay; assay type: functional; in short: as §2
Bacillus subtilis [10] = assay: Antibacterial activity against Bacillus subtilis MTCC 1789 at 50 ug/ml after 24 hrs agar diffusion method; assay type: functional; details: MTCC 1789, 24 h, read-out: IZ; in short: as §1
Klebsiella pneumoniae [11] = assay: Antibacterial activity against Klebsiella pneumoniae NCIM 2957 at 50 ug/ml after 24 hrs agar diffusion method; assay type: functional; details: NCIM 2957, 24 h, read-out: IZ; in short: as §1
Proteus vulgaris [12] = assay: Antibacterial activity against Proteus vulgaris MTCC 1771 after 24 hrs; assay type: functional; details: MTCC 1771, 24 h; in short: as §1
Aspergillus niger = assay: Antifungal activity against Aspergillus niger MTCC 1781 at 100 ug/ml after 48 hrs agar diffusion method; assay type: functional; details: for zone of inhibition at 100 µg/mL: MTCC 1781, 48 h, read-out: IZ; in short: as §3
HCT-116 = assay: Anticancer activity against human HCT116 cells at 10 uM after 48 hrs by propidium iodide fluorescence assay; assay type: functional; in short: as §2
Escherichia coli [13] = assay: Antibacterial activity against Escherichia coli MTCC 1650 at 50 ug/ml after 24 hrs agar diffusion method; assay type: functional; details: MTCC 1650, 24 h, read-out: IZ; in short: as §1
Aspergillus flavus = assay: Antifungal activity against Aspergillus flavus MTCC 2501 at 100 ug/ml after 48 hrs agar diffusion method; assay type: functional; details: for zone of inhibition at 100 µg/mL: MTCC 2501, 48 h, read-out: IZ; in short: as §3

| Compound | MIC (Escherichia coli [1]) [µg/mL] | MIC (Staphylococcus aureus [2]) [µg/mL] | Activity (THP-1 [3]) [%] | Activity (PANC-1) [%] | MIC (Bacillus subtilis [4]) [µg/mL] | MIC (Klebsiella pneumoniae [5]) [µg/mL] | Activity (ACHN) [%] | zone of inhibition at 50 µg/mL (Proteus vulgaris [6]) [mm] | inhibition at 10 µM (THP-1 [7]) [%] | Activity (Calu-1) [%] | zone of inhibition at 100 µg/mL (Trichoderma viride) [mm] | zone of inhibition at 50 µg/mL (Staphylococcus aureus [8]) [mm] | inhibition at 10 µM (THP-1 [9]) [%] | Activity (NCI-H460) [%] | zone of inhibition at 50 µg/mL (Bacillus subtilis [10]) [mm] | zone of inhibition at 50 µg/mL (Klebsiella pneumoniae [11]) [mm] | MIC (Proteus vulgaris [12]) [µg/mL] | Activity (HCT-116) [%] | zone of inhibition at 50 µg/mL (Escherichia coli [13]) [mm] | zone of inhibition at 100 µg/mL (Aspergillus flavus) [mm] | also measured |
| --- | --- | --- | --- | --- | --- | --- | --- | --- | --- | --- | --- | --- | --- | --- | --- | --- | --- | --- | --- | --- | --- |
| COc1ccc(/C(Cl)=C/C=C/C(=O)c2ccc(OC)cc2OC)cc1 | 50 (≈ 139 µM) | 50 (≈ 139 µM) | 0 | 31 | 50 (≈ 139 µM) | 50 (≈ 139 µM) | 33 | 15 | 49 | 31 | 14 | 12 | 0 | 33 | 20 | 12 | 50 (≈ 139 µM) | 31 | 14 | 12 | zone of inhibition at 100 µg/mL (Penicillium chrysogenum): 12 mm; zone of inhibition at 100 µg/mL (Candida albicans): 8 mm; zone of inhibition at 100 µg/mL (Aspergillus niger): 15 mm |
| COc1ccc(C(=O)/C=C/C=C(\Cl)c2ccc(Br)cc2)cc1 | 50 (≈ 132 µM) | 50 (≈ 132 µM) | 30 | 25 | 50 (≈ 132 µM) | 50 (≈ 132 µM) | 39 |  | 97 | 29 | 8 | 12 | 66 | 20 |  | 11 | 50 (≈ 132 µM) | 20 |  | 8 | zone of inhibition at 100 µg/mL (Penicillium chrysogenum): 12 mm |
| NYSTATIN |  |  |  |  |  |  |  |  |  |  |  |  |  |  |  |  |  |  |  |  | inhibition zone (IZ) (Penicillium chrysogenum): 14 mm; inhibition zone (IZ) (Trichoderma viride): 12 mm; inhibition zone (IZ) (Aspergillus niger): 13 mm; inhibition zone (IZ) (Aspergillus flavus): 16 mm |
| COc1ccc(C(=O)/C=C/C=C(\Cl)c2cccc(Cl)c2)cc1 | 50 (≈ 150 µM) | 50 (≈ 150 µM) | 35 | 18 | 50 (≈ 150 µM) | 50 (≈ 150 µM) | 22 | 15 | 3 | 20 | 11 | 13 | 1 | 26 | 15 | 17 | 50 (≈ 150 µM) | 31 | 10 | 8 |  |
| COc1ccc(C(=O)/C=C/C=C(\Cl)c2ccc(Br)cc2)c(OC)c1 | 50 (≈ 123 µM) | 50 (≈ 123 µM) | 0 | 33 | 50 (≈ 123 µM) | 50 (≈ 123 µM) | 39 | 10 | 36 | 27 | 16 | 12 | 0 | 16 | 16 | 18 | 50 (≈ 123 µM) | 22 | 13 | 18 | zone of inhibition at 100 µg/mL (Penicillium chrysogenum): 16 mm; zone of inhibition at 100 µg/mL (Candida albicans): 12 mm; zone of inhibition at 100 µg/mL (Aspergillus niger): 12 mm |
| CN(C)[C@@H]1C(O)=C(C(N)=O)C(=O)[C@@]2(O)C(O)=C3C(=O)c4c(O)cccc4[C@@](C)(O)[C@H]3C[C@@H]12 [TETRACYCLINE] |  |  |  |  |  |  |  | 16 |  |  |  | 18 |  |  | 18 | 20 |  |  | 15 |  |  |
| COc1ccc(C(=O)/C=C/C=C(\Cl)c2ccc(OC)cc2)cc1 | 50 (≈ 152 µM) | 50 (≈ 152 µM) | 0 | 16 | 50 (≈ 152 µM) | 50 (≈ 152 µM) | 28 |  | 11 | 38 | 14 | 12 | 2 | 19 |  | 12 | 50 (≈ 152 µM) | 16 | 17 | 14 | zone of inhibition at 100 µg/mL (Penicillium chrysogenum): 15 mm; zone of inhibition at 100 µg/mL (Candida albicans): 11 mm; zone of inhibition at 100 µg/mL (Aspergillus niger): 14 mm |
| COc1ccc(C(=O)/C=C/C=C(\Cl)c2ccc(F)cc2)c(OC)c1 | 50 (≈ 144 µM) | 50 (≈ 144 µM) | 0 | 23 | 50 (≈ 144 µM) | 50 (≈ 144 µM) | 30 | 16 | 44 | 36 |  |  | 0 | 26 | 10 |  | 50 (≈ 144 µM) | 14 | 11 | 10 |  |
| COc1ccc(C(=O)/C=C/C=C(\Cl)c2ccc(OC)cc2OC)cc1 | 50 (≈ 139 µM) | 50 (≈ 139 µM) | 35 | 7 | 50 (≈ 139 µM) | 50 (≈ 139 µM) | 33 |  | 40 | 7 | 12 |  | 0 | 15 | 12 |  | 50 (≈ 139 µM) | 0 | 10 | 10 | zone of inhibition at 100 µg/mL (Aspergillus niger): 11 mm |
| COc1ccc(C(=O)/C=C/C=C(\Cl)c2ccc(Cl)cc2)c(OC)c1 | 50 (≈ 138 µM) | 50 (≈ 138 µM) | 0 | 32 | 50 (≈ 138 µM) | 50 (≈ 138 µM) | 37 | 18 | 43 | 32 | 12 | 13 | 0 | 21 | 14 | 15 | 50 (≈ 138 µM) | 26 | 10 | 12 | zone of inhibition at 100 µg/mL (Penicillium chrysogenum): 14 mm; zone of inhibition at 100 µg/mL (Aspergillus niger): 14 mm |
| COc1ccc(C(=O)/C=C/C=C(\Cl)c2ccc(Cl)cc2)cc1 | 50 (≈ 150 µM) | 50 (≈ 150 µM) | 28 | 30 | 50 (≈ 150 µM) | 50 (≈ 150 µM) | 35 |  | 95 | 32 | 12 |  | 67 | 33 |  | 10 | 50 (≈ 150 µM) | 29 |  | 12 | zone of inhibition at 100 µg/mL (Penicillium chrysogenum): 12 mm; zone of inhibition at 100 µg/mL (Candida albicans): 10 mm; zone of inhibition at 100 µg/mL (Aspergillus niger): 13 mm |
| COc1ccc(C(=O)/C=C/C=C(\Cl)c2ccc(OC)cc2OC)c(OC)c1 | 50 (≈ 129 µM) | 50 (≈ 129 µM) | 0 | 23 | 50 (≈ 129 µM) | 50 (≈ 129 µM) | 26 | 13 | 27 | 24 |  |  | 0 | 18 |  |  | 50 (≈ 129 µM) | 29 |  |  | zone of inhibition at 100 µg/mL (Aspergillus niger): 13 mm |

Source: ChEMBL document CHEMBL1157556, “Synthesis and biological screening of a combinatorial library of beta-chlorovinyl chalcones as anticancer, anti-inflammatory and antimicrobial agents” (Bioorg Med Chem, 2010)
